# The source made the active and inactive calls.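 How the source made its calls, unless noted: active means GFP response above 150% of the DMSO level; inconclusive means fewer than 70 events counted for a yeast strain; inactive means the rest.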
# What was measured:
# [1] = hit retest on RPL19A-GFP reporter strain – cell-based, S. cerevisiae, flow cytometry, cherry picks, mother/daughter gates, confirmation (AID 2270;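 active means GFP response below 50% of the DMSO control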); conditions: 3 h, at 10 µM, stronger effect = lower value, 100 = same GFP as DMSO wells
# [2] = yeast TOR pathway reporter LAP4-GFP change – cell-based, cherry picks, flow cytometry, mother/daughter gates, confirmation (AID 2271;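 active means GFP response above 150% of the DMSO control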;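 further: ratio of sample to DMSO plate mean so 100% equals DMSO level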); conditions: S. cerevisiae LAP4-GFP strain, 3 h, at 10 µM, stronger effect = higher value, 100 means same as DMSO control
# In short: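 System: Alexa 633-stained baker's yeast GFP-fusion strain; quantity: 0.2 OD600 cells; timing: compound exposure 3 h at 30 °C, end-over-end rotation; detection: HT flow cytometry, GFP fluorescence channel; measure: per-gate (all, mother, daughter) GFP response vs DMSO; control set: DMSO-only negative wells, rapamycin 400 ng/mL positive wells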
# [3] = TOR pathway reporter MEP2-GFP, retest of hits – S. cerevisiae, flow cytometry GFP, cherry picks, confirmation (AID 2272;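 active means GFP response above 150% of the DMSO control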;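 further: ratio of well signal to plate DMSO mean so 100% equals DMSO level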); conditions: S. cerevisiae MEP2-GFP strain, 3 h, at 10 µM, stronger effect = higher value
# [4] = yeast AGP1-GFP fluorescence change, single-dose – cell-based, flow cytometry, S. cerevisiae, cherry picks, confirmation (AID 2273);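 further: median GFP channel fluorescence over the whole cell population gate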; conditions: S. cerevisiae AGP1-GFP strain, 3 h, at 10 µM
# [5] = TOR pathway CIT2 reporter hit retest – S. cerevisiae, GFP fusion, cherry picks, mother/daughter gates, confirmation (AID 2274); conditions: S. cerevisiae CIT2-GFP strain, flow cytometry, 3 h, at 10 µM, stronger effect = higher value
# [6] = measured here: daughter cell gate
# [7] = measured here: mother cell gate
# [8] = measured here: daughter cell gate response
# [9] = measured here: mother cell gate response
Compound,GFP response vs DMSO [1],"GFP response vs DMSO [1, 6] [%]","GFP response vs DMSO [1, 7] [%]",GFP response relative to DMSO [2],"GFP response relative to DMSO [2, 8] [%]","GFP response relative to DMSO [2, 9] [%]",GFP response vs DMSO [3],"GFP response, % of DMSO [4]","GFP response, % of DMSO [5]","GFP response, % of DMSO [5, 6] [%]","GFP response, % of DMSO [5, 7] [%]"
O=C(OCCCOC(=O)c1ccc(Br)o1)c1ccc(Br)o1,98.2% (inactive),95.3,98,108% (inactive),108,109,103% (inactive),102% (inactive),97.2% (inactive),97.6,97.1
Cc1ccc(C(=O)c2c3ccccc3[n+]([O-])n2CCO)cc1,97% (inactive),97.4,96.6,96.7% (inactive),96,94,98.3% (inactive),97.6% (inactive),96.9% (inactive),99.1,97.3
O=S(=O)(/N=C(/Sc1ccccc1)c1ccccc1)c1ccccc1,92% (inactive),92.5,89.8,179% (active),152,180,106% (inactive),101% (inactive),84.7% (inactive),88.7,79.2
Cc1ccc2nc(/C(C#N)=C/c3ccc(O)c(O)c3)[nH]c2c1,103% (inactive),102,105,123% (inactive),110,133,230% (active),102% (inactive),128% (inactive),114,140
O=C(/C=C/c1ccccc1)C1=C(O)C(=O)N(CCO)C1c1cccc([N+](=O)[O-])c1 (configuration not stated),99.8% (inactive),99.3,100,97.7% (inactive),101,97.4,101% (inactive),103% (inactive),100% (inactive),101,99.3
CCN(Cc1ccccc1)S(=O)(=O)c1ccc(C(=O)Nc2nnc(-c3ccccc3OC)o2)cc1,98.4% (inactive),98.6,98.4,94.1% (inactive),92.8,94,102% (inactive),96.4% (inactive),98.3% (inactive),97.2,99.7
CCOC(=O)CNc1c(-c2ccc(O)cc2)nc2ccccn12,98.5% (inactive),99.3,98,100% (inactive),104,98.4,97.2% (inactive),104% (inactive),101% (inactive),103,103
COc1ccccc1-c1nnc(NC(=O)c2ccc(S(=O)(=O)N(C)Cc3ccccc3)cc2)o1,100% (inactive),98.8,100,95.3% (inactive),95,94.6,104% (inactive),98.9% (inactive),97.8% (inactive),98.3,98
CCOC(=O)c1cnn(-c2cc(C)nc3c(-c4ccccc4)cnn23)c1N,96.7% (inactive),98.1,95.4,92.9% (inactive),92.9,94.4,103% (inactive),89.3% (inactive),98.6% (inactive),97.6,98.2
COC(=O)c1ccc(/C=N/OCC(=O)NCCc2ccc(OC)c(OC)c2)cc1,99% (inactive),99,98.7,97.4% (inactive),102,97.2,102% (inactive),102% (inactive),107% (inactive),106,107
Cc1ccc(S(=O)(=O)N(Cc2ccc(F)cc2)Cc2ccco2)cc1,97.6% (inactive),96.7,97.7,102% (inactive),105,104,103% (inactive),97.9% (inactive),97.2% (inactive),99.3,98.2
O=C(Nc1ccccc1O)c1ccc(Cl)cc1,96.8% (inactive),95.6,96.6,98.7% (inactive),100,100,102% (inactive),97.8% (inactive),100% (inactive),99.7,98.7
N/C(=N\OC(=O)c1ccccc1Cl)c1ccc(Cl)cc1,101% (inactive),101,101,135% (inactive),115,135,108% (inactive),77.2% (inactive),130% (inactive),117,132
CC(=O)Nc1ccc(-c2csc(NC(=O)c3ccc(C)o3)n2)cc1,98.4% (inactive),98.1,99.8,97.9% (inactive),99.2,98.3,100% (inactive),98.3% (inactive),105% (inactive),106,104
COC(=O)c1ccc(/C=C/C(=O)c2ccc(OC)c(OC)c2)cc1,101% (inactive),101,99.6,113% (inactive),110,117,104% (inactive),102% (inactive),104% (inactive),106,102
COc1ccc(N2C(=O)c3cccc4cccc(c34)C2=O)nn1,98% (inactive),97.3,98.7,89% (inactive),91,91.1,97.8% (inactive),98% (inactive),92.6% (inactive),93.2,91.2
COc1ccc(C(=O)NC(=S)NNC(=O)c2cnccn2)cc1,99.3% (inactive),91.3,96,285% (active),176,262,114% (inactive),95.2% (inactive),104% (inactive),96.4,93.3
O=C(CSc1nnc(C2COc3ccccc3O2)o1)N1CCCC1 (configuration not stated),97.8% (inactive),98.6,98.7,94.9% (inactive),98.2,95.1,98.8% (inactive),103% (inactive),112% (inactive),111,112
S=C(Sc1ccc(Cl)cc1)Sc1ccc(Cl)cc1,97.6% (inactive),93.2,95.1,112% (inactive),108,115,112% (inactive),110% (inactive),112% (inactive),105,107
COc1ccc(-c2nc(NC(=O)c3cc(C(C)(C)C)nn3C)sc2C)cc1,98.7% (inactive),100,99,98.9% (inactive),101,99.5,103% (inactive),100% (inactive),104% (inactive),103,104
CN(C)c1ccc(/C=N/NC(=O)c2ccc(Cl)cc2)cc1,98% (inactive),97,97.4,102% (inactive),97.9,103,102% (inactive),100% (inactive),97.8% (inactive),98.3,95.6
O=C(NCC(c1ccc(F)cc1)N1CCOCC1)c1cc(F)c(F)c(F)c1F (configuration not stated),100% (inactive),99.6,101,102% (inactive),102,102,101% (inactive),102% (inactive),102% (inactive),101,101
COc1ccc(S(=O)(=O)N2CCC(O)(c3ccc(Cl)cc3)CC2)cc1,101% (inactive),99.6,101,97.9% (inactive),97.6,97.2,105% (inactive),91.9% (inactive),107% (inactive),106,104
O=C(O)C1Sc2[nH]c(=O)sc2C2c3cc(Br)ccc3OC(=O)C12 (configuration not stated),96.3% (inactive),97.6,96.8,171% (active),150,200,195% (active),102% (inactive),111% (inactive),108,113
Cn1c(=O)c(C(=O)NC2CCCCCCC2)c(O)c2ccccc21,101% (inactive),102,103,93.8% (inactive),94.1,96.2,95.7% (inactive),98.9% (inactive),107% (inactive),105,111
O=[N+]([O-])c1cc(CN2CCN(c3cccc(C(F)(F)F)c3)CC2)c2cccnc2c1O,112% (inactive),96.4,104,234% (active),229,216,145% (inactive),116% (inactive),138% (inactive),117,131
CCOC(=O)/C=C1\SCC(=O)N1Cc1nnc(-c2ccccc2Br)o1,96.2% (inactive),97.6,96.4,90.2% (inactive),89.6,90.8,100% (inactive),100% (inactive),99.7% (inactive),101,99.7

# — PubChem BioAssay
